Measured values reported in ChEMBL document CHEMBL1157730, “Diaryl piperidines as CB1 receptor antagonists” (Bioorg Med Chem Lett, 2010).

Columns and labels:
Cannabinoid receptor 2 [1] = target: T1, Cannabinoid receptor 2 (Homo sapiens, UniProt P34972); experiment: Binding affinity to human CB2 receptor
Cannabinoid receptor 1 = Cannabinoid receptor 1 (Homo sapiens, UniProt P21554); experiment: Binding affinity to human CB1 receptor
Cannabinoid receptor 2 [2] = target: T1, Cannabinoid receptor 2; experiment: Binding affinity to human CB2 receptor at 1 uM
Mus musculus [3] = experiment: Reduction of food intake in DIO mouse model at 3 mg/kg, po after 24 hrs relative to control; type: functional; design: scale not given: the % may be the effect or the level left
Procedure, shortened: (§1)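 Fed diet-induced obese mice; oral dosing 1 h before dark onset; food intake measured at 2, 4, 6 and 24 h and expressed as percent reduction versus vehicle-treated mice; significance threshold p<0.05.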

Mus musculus [4] = experiment: Reduction of food intake in DIO mouse model at 3 mg/kg, po after 2 hrs relative to control; type: functional; design: scale not given: the % may be the effect or the level left; procedure, shortened: as §1
[5] = Drug level in DIO mouse plasma at 3 mg/kg, po after 24 hrs; type: ADME, organism-based; design: dose 3 mg/kg, route oral; conditions: read-out: Drug uptake
Procedure, shortened: (§2)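 Diet-induced obese mice dosed orally at 3 mg/kg, 1 h before dark onset; total drug concentrations in plasma (ng/mL) and brain (ng/g) measured at the 24-h time point.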

Mus musculus [6] = experiment: Reduction of food intake in DIO mouse model at 3 mg/kg, po after 6 hrs relative to control; type: functional; design: scale not given: the % may be the effect or the level left; procedure, shortened: as §1
Mus musculus [7] = experiment: Reduction of food intake in DIO mouse model at 3 mg/kg, po after 4 hrs relative to control; type: functional; design: scale not given: the % may be the effect or the level left; procedure, shortened: as §1
[8] = Drug level in DIO mouse brain at 3 mg/kg, po after 24 hrs; type: ADME, organism-based; design: dose 3 mg/kg, route oral; conditions: read-out: Drug uptake; procedure, shortened: as §2

T1 sequence (P34972 whole entry): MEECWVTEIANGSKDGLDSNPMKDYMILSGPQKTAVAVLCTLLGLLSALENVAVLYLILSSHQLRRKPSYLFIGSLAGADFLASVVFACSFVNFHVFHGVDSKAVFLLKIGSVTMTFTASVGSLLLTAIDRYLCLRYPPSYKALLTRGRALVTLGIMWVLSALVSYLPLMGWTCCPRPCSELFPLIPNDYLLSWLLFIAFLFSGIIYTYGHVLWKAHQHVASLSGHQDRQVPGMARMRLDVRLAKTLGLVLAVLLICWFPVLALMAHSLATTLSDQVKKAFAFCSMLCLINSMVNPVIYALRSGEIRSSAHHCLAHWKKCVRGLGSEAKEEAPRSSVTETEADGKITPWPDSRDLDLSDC
Cannabinoid receptor 1, sequence (P21554 whole entry): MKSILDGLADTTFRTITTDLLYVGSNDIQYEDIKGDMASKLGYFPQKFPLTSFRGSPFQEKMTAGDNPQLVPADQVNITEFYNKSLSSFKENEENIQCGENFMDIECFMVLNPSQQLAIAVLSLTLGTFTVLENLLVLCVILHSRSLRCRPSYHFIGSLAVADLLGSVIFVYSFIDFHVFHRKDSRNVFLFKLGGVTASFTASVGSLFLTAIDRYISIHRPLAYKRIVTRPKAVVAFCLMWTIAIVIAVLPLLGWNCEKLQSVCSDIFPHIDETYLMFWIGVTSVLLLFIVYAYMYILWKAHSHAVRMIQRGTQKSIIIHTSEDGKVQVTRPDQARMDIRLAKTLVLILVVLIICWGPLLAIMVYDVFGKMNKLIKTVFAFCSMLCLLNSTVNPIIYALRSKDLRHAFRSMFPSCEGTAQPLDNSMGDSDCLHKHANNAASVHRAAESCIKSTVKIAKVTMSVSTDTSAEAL

Row | Structure (SMILES) | Ki (Cannabinoid receptor 2 [1]) [nM] | Ki (Cannabinoid receptor 1) [nM] | also measured
1 | O=C1[C@@H](Cc2ccc(F)c(F)c2)CC[C@H](c2ccc(Cl)cc2Cl)N1c1ccc(Cl)cc1 (relative stereo) | > 1680 | 109 | –
2 | Fc1ccc(C[C@H]2CC[C@H](c3ccc(Cl)cc3)N(c3ccc(Cl)cc3Cl)C2)cc1F (relative stereo) | > 1850 | 467 | –
3 | CCCS(=O)(=O)NC[C@@H]1CC[C@@H](c2ccc(Cl)cc2Cl)N(c2ccc(Cl)cc2)C1 | – | 48 | inhibition (Cannabinoid receptor 2 [2]): 25%
4 | NC[C@@H]1CC[C@@H](c2ccc(Cl)cc2Cl)N(c2ccc(Cl)cc2)C1 | > 1850 | 133 | –
5 | O=S(=O)(C[C@@H]1CC[C@@H](c2ccc(Cl)cc2Cl)N(c2ccc(Cl)cc2)C1)NC1CCCCC1 | 1250 | 35 | –
6 | O=S(=O)(NCCC1CCC(c2ccc(Cl)cc2Cl)N(c2ccc(Cl)cc2)C1)C1CC1 (stereo in doubt; 14f) | > 2400 | 3.4 | Activity (Mus musculus [3]): 37%; Activity (Mus musculus [4]): 39%; concentration at 24 h [5]: 15 ng/mL; Activity (Mus musculus [6]): 38%; Activity (Mus musculus [7]): 37%; concentration at 24 h [8]: 66 ng/g
7 | O=C(NC[C@@H]1CC[C@@H](c2ccc(Cl)cc2Cl)N(c2ccc(Cl)cc2)C1)C1CC1 | – | 112 | inhibition (Cannabinoid receptor 2 [2]): 25%
8 | NCC[C@@H]1CC[C@@H](c2ccc(Cl)cc2Cl)N(c2ccc(Cl)cc2)C1 | > 2220 | 61 | –
9 | CC(C)(C)OC(=O)N1CCN(C[C@@H]2CC[C@@H](c3ccc(Cl)cc3Cl)N(c3ccc(Cl)cc3)C2)CC1 | > 1850 | 8 | –
10 | O=C(NC1CCCCC1)[C@@H]1CC[C@@H](c2ccc(Cl)cc2Cl)N(c2ccc(Cl)cc2)C1 | 368 | 18 | –
11 | O=C1[C@@H](Cc2ccc(F)c(F)c2)CC[C@H](c2ccc(Cl)cc2)N1c1ccc(Cl)cc1 (relative stereo) | 574 | 444 | –
12 | CC(=O)N1CCN(C[C@@H]2CC[C@@H](c3ccc(Cl)cc3Cl)N(c3ccc(Cl)cc3)C2)CC1 | > 1850 | 451 | –
13 | O=C(NC1CCC1)[C@@H]1CC[C@@H](c2ccc(Cl)cc2Cl)N(c2ccc(Cl)cc2)C1 | 1380 | 33 | –
14 | O=S(=O)(NC[C@@H]1CC[C@@H](c2ccc(Cl)cc2Cl)N(c2ccc(Cl)cc2)C1)c1cccnc1 | > 1850 | 6 | –
15 | Fc1ccc(C[C@H]2CC[C@H](c3ccc(Cl)cc3)N(c3ccc(Cl)cc3)C2)cc1F (relative stereo) | > 1770 | 72 | –
16 | O=S(=O)(NCCC1CCC(c2ccc(Cl)cc2Cl)N(c2ccc(Cl)cc2)C1)C1CC1 (single isomer, unassigned; enantiomer 2) | > 2400 | 57 | –
17 | CC(=O)NCC[C@@H]1CC[C@@H](c2ccc(Cl)cc2Cl)N(c2ccc(Cl)cc2)C1 | > 2400 | 42 | –
18 | O=S(=O)(NC[C@@H]1CC[C@@H](c2ccc(Cl)cc2Cl)N(c2ccc(Cl)cc2)C1)C1CC1 | > 1850 | 158 | –

Row | Structure (SMILES) | Ki (Cannabinoid receptor 2 [1]) [nM] | Ki (Cannabinoid receptor 1) [nM] | also measured
19 | Fc1ccc(C[C@H]2CC[C@H](c3ccc(Cl)cc3Cl)N(c3ccc(Cl)cc3)C2)cc1F (relative stereo) | > 1850 | 15 | –
20 | CC(C)(C)CC(=O)N1CCN(C[C@@H]2CC[C@@H](c3ccc(Cl)cc3Cl)N(c3ccc(Cl)cc3)C2)CC1 | > 2400 | 13 | Activity (Mus musculus [3]): 9%; Activity (Mus musculus [4]): 0%; concentration at 24 h [5]: 1 ng/mL; Activity (Mus musculus [6]): 3%; Activity (Mus musculus [7]): 0%
21 | O=C(NCc1ccc(Cl)cc1)[C@@H]1CC[C@@H](c2ccc(Cl)cc2Cl)N(c2ccc(Cl)cc2)C1 | > 1850 | 63 | –
22 | N#Cc1ccc(C(=O)NC[C@@H]2CC[C@@H](c3ccc(Cl)cc3Cl)N(c3ccc(Cl)cc3)C2)cc1 | 1410 | 5 | Activity (Mus musculus [3]): 10%; Activity (Mus musculus [4]): 22%; concentration at 24 h [5]: 28 ng/mL; Activity (Mus musculus [6]): 24%; Activity (Mus musculus [7]): 22%; concentration at 24 h [8]: 12 ng/g
23 | O=S(=O)(NCC[C@@H]1CC[C@@H](c2ccc(Cl)cc2Cl)N(c2ccc(Cl)cc2)C1)c1cccnc1 | > 2220 | 5.8 | –
24 | N#Cc1ccc(S(=O)(=O)NCC[C@@H]2CC[C@@H](c3ccc(Cl)cc3Cl)N(c3ccc(Cl)cc3)C2)cc1 | > 2220 | 4.2 | –
25 | O=S(=O)(NCC[C@@H]1CC[C@@H](c2ccc(Cl)cc2Cl)N(c2ccc(Cl)cc2)C1)C1CC1 | > 2220 | 3.8 | –
26 | N#Cc1ccc(C(=O)NCC[C@@H]2CC[C@@H](c3ccc(Cl)cc3Cl)N(c3ccc(Cl)cc3)C2)cc1 | > 2450 | 5.1 | –
27 | CC(C)CNC(=O)[C@@H]1CC[C@@H](c2ccc(Cl)cc2Cl)N(c2ccc(Cl)cc2)C1 | 1580 | 33 | –
28 | Clc1ccc(N2C[C@H](CN3CCNCC3)CC[C@H]2c2ccc(Cl)cc2Cl)cc1 | > 2000 | 554 | –
29 | CC(C)CCNS(=O)(=O)[C@@H]1CC[C@@H](c2ccc(Cl)cc2Cl)N(c2ccc(Cl)cc2)C1 | 1380 | 9.1 | –
30 | CC(C)(C)CCN1CCN(C[C@@H]2CC[C@@H](c3ccc(Cl)cc3Cl)N(c3ccc(Cl)cc3)C2)CC1 | > 1500 | 57 | –
31 | CS(=O)(=O)N1CCN(C[C@@H]2CC[C@@H](c3ccc(Cl)cc3Cl)N(c3ccc(Cl)cc3)C2)CC1 | > 1850 | 690 | –
32 | O=C1[C@H](Cc2ccc(F)c(F)c2)CC[C@H](c2ccc(Cl)cc2)N1c1ccc(Cl)cc1 (relative stereo) | > 1780 | 714 | –
33 | Fc1ccc(C[C@@H]2CC[C@H](c3ccc(Cl)cc3)N(c3ccc(Cl)cc3)C2)cc1F (relative stereo) | > 1850 | > 1640 | –
34 | O=S(=O)(NC[C@@H]1CC[C@@H](c2ccc(Cl)cc2Cl)N(c2ccc(Cl)cc2)C1)c1cccc2ccccc12 | – | 2.3 | inhibition (Cannabinoid receptor 2 [2]): 5%
35 | O=S(=O)(C1CC1)N1CCN(C[C@@H]2CC[C@@H](c3ccc(Cl)cc3Cl)N(c3ccc(Cl)cc3)C2)CC1 | > 2220 | 44 | –
